Laboratory results: ChEMBL document CHEMBL1921744, “Lipophosphonoxins: new modular molecular structures with significant antibacterial properties” (J Med Chem, 2011)
In brackets after ≈: the same amount, converted by molar mass. Activity calls are given as the source filed them. The rule behind the calls is not given here.

Assays:
[1] = system: Streptococcus agalactiae; assay: Antibacterial activity against Streptococcus agalactiae after 24 to 48 hrs by microdilution method; format: functional
Summary of the method: (§1)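 Incubation 24/48 h at 37 °C. MIC read as the lowest concentration inhibiting growth. MBC determined by transferring 10 μL from wells onto blood agar, taken as the lowest concentration with no visible growth.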

[2] = system: Escherichia coli; assay: Antibacterial activity against permeabilized Escherichia coli DH5[alpha] assessed as log reduction of colony forming unit at 10 uM; format: functional, organism-based
Summary of the method: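 Competent (permeabilized) E. coli DH5α cells were mixed with 5 ng pUC18 (ampR) and serially diluted compound or buffer only. Steps: 30 min on ice, heat shock at 42 °C for 90 s, 5 min on ice, then LB without antibiotic for 1 h at 37 °C with shaking. Plated on LB agarose with ampicillin 100 μg/mL overnight at 37 °C. Colonies counted against the no-compound control.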

[3] = system: Enterococcus faecium; assay: Antibacterial activity against vancomycin-resistant Enterococcus faecium VanA419/ana after 24 to 48 hrs by microdilution method; format: functional
Summary of the method: (§2)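 Broth microdilution MIC on clinical isolates from Teaching Hospital Olomouc, stored at −80 °C. Compounds were serially diluted in brain heart infusion broth over 200–1.56 μg/mL (sometimes extended to 0.78 μg/mL), with an inoculum of 10⁵⁻⁶ CFU/ml per well. Plates were incubated at 37 °C and read at 24/48 h. MIC was taken as the lowest concentration inhibiting growth.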

[4] = system: Staphylococcus epidermidis; assay: Antibacterial activity against methicillin-resistant Staphylococcus epidermidis 8700/B after 24 to 48 hrs by microdilution method; format: functional; summary of the method: as §2
[5] = Cytotoxicity against human Erythroid progenitor cells assessed as cell viability after 48 hrs by CellTiter-blue assay; format: cell-based
Summary of the method: (§3)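 Normal human erythroid progenitor cells, expanded from umbilical cord blood, plated at 25000 cells/well immediately before compound addition (added as a 5× predilution in culture medium). Viability by CellTiter-Blue fluorescence 48 h after addition, normalized to untreated cells set as 100%.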

[6] = Cytotoxicity against human Erythroid progenitor cells assessed as maximum safe concentration after 48 hrs by CellTiter-blue assay; format: cell-based; settings: read-out: Activity; summary of the method: as §3
[7] = Induction of apoptosis in human Erythroid progenitor cells assessed as caspase 3/7 activation after 4 hrs by Caspase-Glo 3/7 assay
Summary of the method: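 Cord-blood-derived human erythroid progenitor cells plated at 25000 cells/well and exposed to compound prediluted in medium. Caspase 3/7 activation read by Caspase-Glo 3/7 luminescence 4 h after addition, normalized to untreated control cells set as 100%.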

[8] = system: Escherichia coli; assay: Antibacterial activity against Escherichia coli after 24 to 48 hrs by microdilution method; format: functional; summary of the method: as §1
[9] = system: Pseudomonas aeruginosa; assay: Antibacterial activity against Pseudomonas aeruginosa after 24 to 48 hrs by microdilution method; format: functional; summary of the method: as §1
[10] = system: Enterococcus faecalis; assay: Antibacterial activity against Enterococcus faecalis CCM 4224 after 24 to 48 hrs by microdilution method; format: functional; summary of the method: as §1
[11] = system: Staphylococcus aureus; assay: Antibacterial activity against Staphylococcus aureus CCM 4223 after 24 to 48 hrs by microdilution method; format: functional; summary of the method: as §1
[12] = system: Bacillus subtilis; assay: Antibacterial activity against Bacillus subtilis after 24 to 48 hrs by microdilution method; format: functional; summary of the method: as §1
[13] = system: Staphylococcus aureus; assay: Antibacterial activity against methicillin-sensitive Staphylococcus aureus ATCC 29213; format: functional; summary of the method: as §1
[14] = system: Staphylococcus aureus; assay: Antibacterial activity against methicillin-resistant Staphylococcus aureus SR3637; format: functional
[15] = system: Enterococcus faecalis; assay: Antibacterial activity against Enterococcus faecalis ATCC 29212; format: functional
[16] = system: Enterococcus faecalis; assay: Antibacterial activity against vancomycin-resistant Enterococcus faecalis SR7914; format: functional
[17] = system: Enterococcus faecium; assay: Antibacterial activity against Enterococcus faecium ATCC 19434; format: functional; summary of the method: as §1
[18] = system: Enterococcus faecium; assay: Antibacterial activity against vancomycin-resistant Enterococcus faecium SR7917; format: functional
[19] = system: Staphylococcus aureus; assay: Antibacterial activity against methicillin-resistant Staphylococcus aureus 4591 after 24 to 48 hrs by microdilution method; format: functional; summary of the method: as §2
[20] = system: Staphylococcus haemolyticus; assay: Antibacterial activity against fluoroquinolone-resistant Staphylococcus haemolyticus 16568 after 24 to 48 hrs by microdilution method; format: functional; summary of the method: as §2

Row | SMILES | MIC [1] [µg/mL] | MIC [3] [µg/mL] | MIC [4] [µg/mL] | IC50 [5] [µg/mL] | MNTC at 48 h [6] [µg/mL] | Activity [7] | MIC [8] [µg/mL] | MIC [9] [µg/mL] | MIC [10] [µg/mL] | MIC [11] [µg/mL] | MIC [12] [µg/mL] | also measured
1 | O=C(N[C@H](CO)[C@H](O)c1ccc([N+](=O)[O-])cc1)C(Cl)Cl [CHLORAMPHENICOL] | 2 (≈ 6.19 µM) |  |  |  |  |  |  |  |  |  |  | 
2 | CCCCCCCCCCCCCCCCOP(=O)(CCN1C[C@@H](O)[C@H](O)C1)OC[C@H]1O[C@@H](n2ccc(=O)[nH]c2=O)[C@H](O)[C@@H]1O (mixture of isomers) |  |  |  |  |  |  |  |  |  |  |  | Activity [2]: Active
3 | CCCCCCCCCCCCCCCCOCCCOP(=O)(CCN1C[C@@H](O)[C@H](O)C1)OC[C@H]1O[C@@H](n2ccc(N)nc2=O)[C@H](O)[C@@H]1O (stereo not given in full) | 3.13 (≈ 4.35 µM) | 6.25 (≈ 8.69 µM) | 6.25 (≈ 8.69 µM) | 67 (≈ 93.2 µM) | 31.2 | Non-toxic | > 200 | > 200 | 6.25 (≈ 8.69 µM) | 25 (≈ 34.8 µM) | 3.13 (≈ 4.35 µM) | 
4 | CC(C)C[C@@H](NC[C@@H](NC(=O)N[C@H](C(=O)O)C(C)C)[C@@H]1CCNC(=N)N1)C(=O)NCCCN[C@H](C(=O)O)[C@H](O[C@@H]1O[C@H](CN)[C@@H](O)[C@H]1O)[C@H]1O[C@@H](n2ccc(=O)[nH]c2=O)[C@H](O)[C@@H]1O |  |  |  |  |  |  |  |  |  |  |  | MIC [13]: > 64 µg/mL; MIC [14]: > 64 µg/mL; MIC [15]: > 64 µg/mL; MIC [16]: > 64 µg/mL; MIC [17]: > 64 µg/mL; MIC [18]: > 64 µg/mL
5 | CN[C@H](CC(C)C)C(=O)N[C@H]1C(=O)N[C@@H](CC(N)=O)C(=O)N[C@H]2C(=O)N[C@H]3C(=O)N[C@H](C(=O)N[C@H](C(=O)O)c4cc(O)cc(O)c4-c4cc3ccc4O)[C@H](O)c3ccc(c(Cl)c3)Oc3cc2cc(c3O[C@@H]2O[C@H](CO)[C@@H](O)[C@H](O)[C@H]2O[C@H]2C[C@](C)(N)[C@H](O)[C@H](C)O2)Oc2ccc(cc2Cl)[C@H]1O [VANCOMYCIN] |  |  |  |  |  |  |  |  |  |  |  | MIC [15]: 1 µg/mL (≈ 0.69 µM); MIC [16]: > 64 µg/mL; MIC [18]: > 64 µg/mL
6 | CCCCCCCCCCCCCCOP(=O)(CCN1C[C@@H](O)[C@H](O)C1)OC[C@H]1O[C@@H](n2ccc(=O)[nH]c2=O)[C@H](O)[C@@H]1O (stereo not given in full) | 6.25 (≈ 9.86 µM) | 12.5 (≈ 19.7 µM) | 12.5 (≈ 19.7 µM) | 58 (≈ 91.5 µM) | 31.2 | Non-toxic | > 200 | > 200 | 12.5 (≈ 19.7 µM) | 12.5 (≈ 19.7 µM) | 6.25 (≈ 9.86 µM) | MIC [19]: 25 µg/mL (≈ 39.4 µM); MIC [20]: 12.5 µg/mL (≈ 19.7 µM)
7 | CCOP(=O)(CCN1C[C@@H](O)[C@H](O)C1)OC[C@H]1O[C@@H](n2ccc(=O)[nH]c2=O)[C@H](O)[C@@H]1O (stereo not given in full) |  |  |  |  |  | Non-toxic | > 200 | > 200 |  |  |  | 
8 | CCCCCCCCCCCCCCCCOP(=O)(CCN1C[C@H](O)C[C@H]1CO)OC[C@H]1O[C@@H](n2ccc(=O)[nH]c2=O)[C@H](O)[C@@H]1O (stereo not given in full) | 3.13 (≈ 4.63 µM) | 6.25 (≈ 9.25 µM) | 6.25 (≈ 9.25 µM) | 116 (≈ 172 µM) | 62.5 | Non-toxic | > 200 | > 200 | 6.25 (≈ 9.25 µM) | 100 (≈ 148 µM) | 3.13 (≈ 4.63 µM) | 
9 | CCCCCCCCCCCCCCCCOP(=O)(CCN1C[C@@H](O)[C@H](O)C1)OC[C@H]1O[C@@H](n2ccc(=O)[nH]c2=O)[C@H](O)[C@@H]1O (stereo in doubt; 12i-P1) |  |  |  |  |  | Toxic |  |  |  |  |  | 
10 | CC(C)(C)C(=O)SCCOP(=O)(CCN1C[C@@H](O)[C@H](O)C1)OC[C@H]1O[C@@H](n2ccc(=O)[nH]c2=O)[C@H](O)[C@@H]1O (stereo not given in full) |  |  |  | > 1000 | > 1000 | Non-toxic | > 200 | > 200 |  |  |  | 
